Measurements reported in ChEMBL document CHEMBL4837193 (Eur J Med Chem, 2021).

Columns and labels:
HeLa = test: Antiproliferative activity against human HeLa cells assessed as cell growth inhibition after 48 hrs by MTT assay; assay type: functional, cell-based
Method in brief: (§1)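 Cells grown at 37 °C with CO2 in RPMI-1640 or DMEM plus 10% FBS. Seeded at 2 × 10³ per well, attached 24 h, then medium changed. Compound exposure 48 h at 37 °C, DMSO 0.1% as vehicle. MTT added and incubated a further 4 h. Crystals dissolved, absorbance read at 570 nm. IC50 from curve fitting, mean ± SD of three independent experiments.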

HCT-116 = test: Antiproliferative activity against human HCT-116 cells assessed as cell growth inhibition after 48 hrs by MTT assay; assay type: functional, cell-based; conditions: HCT-116, 48 h; method in brief: as §1
A549 = test: Antiproliferative activity against human A549 cells assessed as cell growth inhibition after 48 hrs by MTT assay; assay type: functional, cell-based; conditions: A549, 48 h; method in brief: as §1
HT-29 = test: Antiproliferative activity against human HT29 cells assessed as cell growth inhibition after 48 hrs by MTT assay; assay type: functional, cell-based; conditions: HT-29, 48 h
Tubulin = test: Inhibition of tubulin polymerization (unknown origin) measured afer 30 mins every 1 min for 20 mins by spectrophotometric method; assay type: protein-complex assay, Homo sapiens
Method in brief: (§2)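 Tubulin at 2 mg/mL in PEM buffer (100 mM PIPES pH 6.9, 1 mM MgCl2, 1 mM EGTA, 5% glycerol) preincubated on ice with compound or DMSO, then GTP added. After 0.5 h, A340 read every 1 min for 20 min at 37 °C. Plateau values used.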

HepG2 = test: Antiproliferative activity against human HepG2 cells assessed as cell growth inhibition after 48 hrs by MTT assay; assay type: functional, cell-based; conditions: HepG2, 48 h; method in brief: as §1
HEK293 = test: Antiproliferative activity against human HEK293 cells assessed as cell growth inhibition after 48 hrs by MTT assay; assay type: cell-based; conditions: HEK293, 48 h; method in brief: as §1
T47D = test: Antiproliferative activity against human T47D cells assessed as cell growth inhibition after 48 hrs by MTT assay; assay type: functional, cell-based
Tubulin (Homo sapiens) = Tubulin (Homo sapiens) (UniProt P68371+Q9H4B7+P0DPH7+P68366+Q13509+Q71U36+P04350+Q3ZCM7+P07437+P68363+Q9BQE3+Q6PEY2+Q13885+Q9BVA1+Q9BUF5); test: Inhibition of tubulin polymerization (unknown origin) at 10 uM measured after 30 mins every 1 min for 20 mins by spectrophotometric method; assay type: protein-complex assay
Method in brief: as §2, with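 “used. Single-point inhibition at 10 µM; IC50 is the concentration halving polymerization at 20 min, mean ± SD of three experiments.” for “used.”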

COc1cc(-c2nc3nccc(-c4cc(Cl)c(NC(C)=O)c(Cl)c4)n3n2)cc(OC)c1OC
IC50 (HeLa): > 30 µM

COc1ccc(-c2nc3nccc(-c4cc(OC)c(OC)c(OC)c4)n3n2)cc1N
IC50 (HCT-116): > 100 µM
IC50 (A549): 18.9 µM
IC50 (HT-29): 83 µM
IC50 (Tubulin): 12.2 µM
IC50 (HepG2): 21.1 µM
IC50 (HEK293): > 100 µM
IC50 (T47D): 6.51 µM
inhibition (Tubulin (Homo sapiens)): 49%
IC50 (HeLa): 0.11 µM

COc1cc(-c2nc3nccc(-c4ccccc4C)n3n2)cc(OC)c1OC
IC50 (HeLa): > 30 µM

COc1ccc(-c2ccnc3nc(-c4cc(OC)c(OC)c(OC)c4)nn23)cc1[N+](=O)[O-]
IC50 (HeLa): > 30 µM

COc1ccc(-c2ccnc3nc(-c4cc(OC)c(OC)c(OC)c4)nn23)cc1F
IC50 (HeLa): > 30 µM

COc1cc(-c2nc3nccc(-c4ccc(C)cc4)n3n2)cc(OC)c1OC
IC50 (HeLa): > 30 µM

COc1cc(-c2nc3nccc(-c4ccc(Cl)c(Cl)c4)n3n2)cc(OC)c1OC
IC50 (HeLa): > 30 µM

COc1cc(-c2nc3nccc(-c4ccc(C(F)(F)F)cc4)n3n2)cc(OC)c1OC
IC50 (HeLa): > 30 µM

COc1ccc(-c2ccnc3nc(-c4cc(OC)c(OC)c(OC)c4)nn23)cc1
IC50 (HeLa): > 30 µM

COc1cc(-c2nc3nccc(-c4cc(OC)c(OC)c(OC)c4)n3n2)cc(OC)c1OC
IC50 (HeLa): > 30 µM

COC(=O)c1ccc(-c2ccnc3nc(-c4cc(OC)c(OC)c(OC)c4)nn23)cc1
IC50 (HeLa): > 30 µM

COc1cc(-c2nc3nccc(-c4ccc(NC(C)=O)cc4)n3n2)cc(OC)c1OC
IC50 (HeLa): 22.2 µM

COc1ccc(-c2ccnc3nc(-c4cc(OC)c(OC)c(OC)c4)nn23)cc1N
IC50 (HCT-116): 91.1 µM
IC50 (A549): > 100 µM
IC50 (HT-29): 11.5 µM
IC50 (HepG2): 41.2 µM
IC50 (HEK293): > 100 µM
IC50 (T47D): > 100 µM
inhibition (Tubulin (Homo sapiens)): 12%
IC50 (HeLa): 0.4 µM

COc1ccc(-c2nc3nccc(-c4cc(OC)c(OC)c(OC)c4)n3n2)cc1
IC50 (HeLa): 0.9 µM
